Consider four molecules from ChEMBL document CHEMBL1154674, “Synthesis and evaluation of three 18F-labeled aminophenylbenzothiazoles as amyloid imaging agents” (J Med Chem, 2009).

Structures are written as SMILES.

What all share (type): ADME, organism-based, Macaca mulatta
Data set [1] can be described thus: Drug level in normal rhesus monkey cerebellum assessed as standard uptake value at 152.9 MBq, iv after 85 mins by microPET. The settings on record: in vivo. A digest of the protocol: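 One normal rhesus monkey, tracer given iv via the vena saphena (152.9 MBq), with at least 1 day between tracer injections. Dynamic brain μPET over 90 min used frames of 5 × 60 s, 5 × 120 s, 9 × 300 s and 3 × 600 s. Images were reconstructed by filtered back projection with a RAMP filter. Regional time-activity curves were expressed as SUV.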

Data set [2] is described as follows: Drug level in normal rhesus monkey white matter assessed as standard uptake value at 152.9 MBq, iv after 42.5 mins by microPET. The settings on record: in vivo.
Data set [3] in a line: Drug level in normal rhesus monkey frontal cortex assessed as standard uptake value at 152.9 MBq, iv after 6 mins by microPET. The settings on record: in vivo, 0.1 h. A digest of the protocol:
(§1)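 Single normal rhesus monkey; tracer given iv via the vena saphena, 1 day apart from the other tracer injections. Dynamic μPET ran 90 min (5×60 s, 5×120 s, 9×300 s, 3×600 s). Images were reconstructed by filtered back projection with a RAMP filter. Regional time-activity curves were expressed as SUV.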

A short description of data set [4]: Drug level in normal rhesus monkey frontal cortex assessed as standard uptake value at 152.9 MBq, iv after 12 mins by microPET. Conditions: in vivo, 0.2 h. In a few lines: as §1
The nature of data set [5]: Drug level in normal rhesus monkey cerebellum assessed as standard uptake value at 152.9 MBq, iv after 65 mins by microPET. The settings on record: in vivo. In a few lines:
(§2)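 One normal rhesus monkey received each tracer via the vena saphena, with 1 day between injections. Dynamic μPET ran 180 min for 18F tracers (5×60 s, 5×120 s, 9×300 s, 12×600 s) and 90 min for the 11C tracer (5×60 s, 5×120 s, 9×300 s, 3×600 s). Filtered back-projection reconstruction (RAMP filter) was used. Time-activity curves were drawn to give regional SUV.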

A short description of data set [6]: Drug level in normal rhesus monkey cerebellum assessed as standard uptake value at 152.9 MBq, iv after 42.5 mins by microPET. The settings on record: in vivo. In a few lines:
as §2

A short description of data set [7]: Drug level in normal rhesus monkey white matter assessed as standard uptake value at 152.9 MBq, iv after 85 mins by microPET. Conditions: in vivo.
Data set [8] in a line: Drug level in normal rhesus monkey thalamus assessed as standard uptake value at 152.9 MBq, iv after 32.5 mins by microPET. The settings on record: in vivo.
A short description of data set [9]: Drug level in normal rhesus monkey white matter assessed as standard uptake value at 152.9 MBq, iv after 75 mins by microPET. The settings on record: in vivo, 1.25 h.
Data set [10] can be described thus: Drug level in normal rhesus monkey cerebellum assessed as standard uptake value at 152.9 MBq, iv after 27.5 mins by microPET. The settings on record: in vivo. A digest of the protocol:
as §1

Data set [11] in a line: Drug level in normal rhesus monkey pons assessed as standard uptake value at 152.9 MBq, iv after 65 mins by microPET. The settings on record: in vivo.
Data set [12] can be described thus: Drug level in normal rhesus monkey pons assessed as standard uptake value at 109.4 MBq, iv after 0.375 mins by microPET. The settings on record: in vivo, 22 s.
The nature of data set [13]: Drug level in normal rhesus monkey white matter assessed as standard uptake value at 109.4 MBq, iv after 47.5 mins by microPET. Conditions: in vivo.
Data set [14] is described as follows: Drug level in normal rhesus monkey cerebellum assessed as standard uptake value at 109.4 MBq, iv after 93 mins by microPET. Conditions: in vivo, 1.55 h.
Data set [15] can be described thus: Drug level in normal rhesus monkey parietal cortex assessed as standard uptake value at 109.4 MBq, iv after 42.5 mins by microPET. The settings on record: in vivo.
Data set [16] is described as follows: Drug level in normal rhesus monkey parietal cortex assessed as standard uptake value at 109.4 MBq, iv after 32.5 mins by microPET. The settings on record: in vivo.
A short description of data set [17]: Drug level in normal rhesus monkey parietal cortex assessed as standard uptake value at 109.4 MBq, iv after 69 mins by microPET. Conditions: in vivo, 1.15 h.
A short description of data set [18]: Drug level in normal rhesus monkey frontal cortex assessed as standard uptake value at 109.4 MBq, iv after 47.5 mins by microPET. The settings on record: in vivo. A digest of the protocol: (§3)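 One normal rhesus monkey, each tracer given iv via the vena saphena (81.2, 96.3 or 109.4 MBq), with 1 day between tracer injections. Dynamic brain μPET over 180 min used frames of 5 × 60 s, 5 × 120 s, 9 × 300 s and 12 × 600 s. Images were reconstructed by filtered back projection with a RAMP filter. Regional time-activity curves were expressed as SUV.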

Data set [19] is described as follows: Drug level in normal rhesus monkey pons assessed as standard uptake value at 109.4 MBq, iv after 63 mins by microPET. The settings on record: in vivo, 1.05 h.
A short description of data set [20]: Drug level in normal rhesus monkey pons assessed as standard uptake value at 109.4 MBq, iv after 12.5 mins by microPET. The settings on record: in vivo.
Data set [21] is described as follows: Drug level in normal rhesus monkey frontal cortex assessed as standard uptake value at 96.3 MBq, iv after 17.5 mins by microPET. Conditions: in vivo.
A short description of data set [22]: Drug level in normal rhesus monkey thalamus assessed as standard uptake value at 96.3 MBq, iv after 115 mins by microPET. Conditions: in vivo.
Data set [23] can be described thus: Drug level in normal rhesus monkey frontal cortex assessed as standard uptake value at 96.3 MBq, iv after 125 mins by microPET. Conditions: in vivo.
Data set [24] in a line: Drug level in normal rhesus monkey white matter assessed as standard uptake value at 96.3 MBq, iv after 3.5 mins by microPET. Conditions: in vivo.
Data set [25] is described as follows: Drug level in normal rhesus monkey thalamus assessed as standard uptake value at 96.3 MBq, iv after 4.5 mins by microPET. Conditions: in vivo, 0.075 h.
Data set [26] in a line: Drug level in normal rhesus monkey parietal cortex assessed as standard uptake value at 96.3 MBq, iv after 175 mins by microPET. Conditions: in vivo.
Data set [27] in a line: Drug level in normal rhesus monkey cerebellum assessed as standard uptake value at 96.3 MBq, iv after 165 mins by microPET. The settings on record: in vivo, 2.75 h. In a few lines:
as §3

Data set [28] in a line: Drug level in normal rhesus monkey white matter assessed as standard uptake value at 96.3 MBq, iv after 2.5 mins by microPET. Conditions: in vivo.
The nature of data set [29]: Drug level in normal rhesus monkey frontal cortex assessed as standard uptake value at 81.2 MBq, iv after 6 mins by microPET. The settings on record: in vivo, 0.1 h.
Data set [30] can be described thus: Drug level in normal rhesus monkey cerebellum assessed as standard uptake value at 81.2 MBq, iv after 0.5 mins by microPET. Conditions: in vivo. A digest of the protocol:
as §3

Data set [31] can be described thus: Drug level in normal rhesus monkey white matter assessed as standard uptake value at 81.2 MBq, iv after 57.5 mins by microPET. Conditions: in vivo.
Data set [32] is described as follows: Drug level in normal rhesus monkey cerebellum assessed as standard uptake value at 81.2 MBq, iv after 65 mins by microPET. Conditions: in vivo. In a few lines:
as §3

The nature of data set [33]: Drug level in normal rhesus monkey cerebellum assessed as standard uptake value at 81.2 MBq, iv after 37.5 mins by microPET. Conditions: in vivo, 0.625 h. In a few lines: as §3
Data set [34] can be described thus: Drug level in normal rhesus monkey cerebellum assessed as standard uptake value at 81.2 MBq, iv after 115 mins by microPET. Conditions: in vivo. In a few lines:
as §3

A short description of data set [35]: Drug level in normal rhesus monkey parietal cortex assessed as standard uptake value at 81.2 MBq, iv after 22.5 mins by microPET. The settings on record: in vivo, 0.375 h.

Consider `[11CH3]Nc1ccc(-c2nc3ccc(O)cc3s2)cc1` [PITTSBURGH COMPOUND B], for which the SUV in data set [1] was determined as 0.685; in data set [2], 1.04; in [3] it was 2.184; in data set [4], 2.027; in data set [5], 0.723; in data set [6] it was 0.936. Besides, the SUV in data set [7] came out at 0.878; in data set [8], 1.517; in [9] it was 0.828; in data set [10], 1.258; in data set [11], 0.852.

Regarding `Nc1ccc2nc(-c3ccc([18F])cc3)sc2c1`, the SUV in data set [12] was found to be 0.4; in data set [13], 3.53; in [14], 2.52; in data set [15], 4.54; in data set [16] it was 4.8; in [17], 4.1. The SUV was 4.76 in [18], 4.75 in data set [19] and 4.65 in [20].

Consider `CN(C)c1ccc2nc(-c3ccc([18F])cc3)sc2c1`, for which the SUV is listed as 2.22 in [21]; 2.14 in data set [22]; 1.54 in data set [23]; 1.15 in [24]; 1.93 in [25]; 1.17 in [26]. In addition, the SUV in [27] is given as 0.79; in [28] it was 0.94.

With `CNc1ccc2nc(-c3ccc([18F])cc3)sc2c1`, the SUV in data set [29] stood at 5.127; in data set [30] it was 0.735; in data set [31] it was 3.796; in [32] it was 1.88; in [33], 2.545; in data set [34] it was 1.715. Also, the SUV in data set [35] amounted to 4.538.
